Results on 78 molecules are retold here after PubChem BioAssay AID504516 (Sanford-Burnham Center for Chemical Genomics, 2011).

Active and inactive are the calls of the source.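 How the source made its calls: active means IC50 at or below 20 µM; inactive means the rest.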

By IC50 is commonly meant the midpoint of a concentration-inhibition curve.

In this assay the test system is Jurkat NF-kB luciferase, PMA/ionomycin, luminescence 16 h. Description: NF-kB reporter inhibition in Jurkat T cells, SAR follow-up, counter-screen for B-cell antigen receptor NF-kB inhibitors, cell-based, luminescence (AID 504516). In a few lines:
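Material: Jurkat T cells with NF-kB-driven luciferase reporter; amount: 8000 cells/well; doses: compound concentration series; schedule: 1 h compound pre-incubation, 16 h agonist exposure, 37 °C; measured by: luciferase luminescence with SteadyGlo reagent; benchmarks: DMSO-only and no-agonist wells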
For orientation: Counterscreens check selectivity or assay interference.
Take `CNC(=O)CCc1nc(-c2ccc(C(C)C)cc2)no1`: the IC50 was > 79 µM (inactive).
In the case of `CCCOc1ccc(-c2nc(CSCC(=O)NCc3ccco3)c(C)o2)cc1`, the IC50 was > 79 µM (inactive).
In the case of `CCOc1ccc(-c2nc(CSCC(=O)NCC3CC3)c(C)o2)cc1`, the IC50 is 20.9 µM (inactive).
The result for `CC(C)(C)NC(=O)CCc1nc(-c2ccccc2)no1` reads > 79 µM (inactive); that for `CCN(CC)C(=O)CCc1nc(-c2ccc(C(C)(C)C)cc2)no1`, 16.4 µM; that for `CCCOc1ccc(-c2nc(CSCC(=O)O)c(C)o2)cc1`, less than 0.15 µM.
`CCNC(=O)CCc1nc(-c2c(Cl)cccc2Cl)no1`: the IC50 was > 79 µM (inactive).
For the molecule `CCCCOc1ccc(-c2nc(CSCC(=O)O)c(C)o2)cc1`, the IC50 is less than 0.15 µM.
In the case of `CCc1ccc(-c2nc(CSCC(=O)NC3CC3)c(-c3ccccc3)o2)cc1` it was 72.8 µM (inactive); in that of `CCOC(=O)CC(NC(=O)c1ccc(Br)cc1)c1ccc(F)c([N+](=O)[O-])c1` (stereo not drawn), 42.7 µM (inactive); in that of `Cc1ccc(-c2nc(CSCC(=O)NC3CC3)c(C)o2)cc1`, > 79 µM (inactive).
The result for `CC(C)(C)c1ccc(-c2noc(CCC(=O)NC3CCC3)n2)cc1` reads 0.94 µM; that for `CCOc1ccc(-c2nc(CSCC(N)=O)c(C)o2)cc1`, > 79 µM (inactive).
The result for `CCc1ccc(-c2noc(CCC(=O)NC(C)(C)C)n2)cc1` reads > 79 µM (inactive).
Regarding `CCc1ccc(-c2noc(CCC(=O)NC)n2)cc1`, the IC50 is > 79 µM (inactive).
As to `COc1cccc(-c2cc(=O)c3cc(NC(=O)c4ccccc4)ccc3[nH]2)c1`, the IC50 was > 79 µM (inactive).
`CCOc1ccc(-c2nc(CSCC(=O)NC3CCC3)c(C)o2)cc1`: the IC50 is 26.4 µM (inactive).
Regarding `C#CCNC(=O)CSCc1nc(-c2ccc(OCC)cc2)oc1C`, the IC50 is > 79 µM (inactive).
On to `CC(C)(C)c1ccc(-c2noc(CCC(N)=O)n2)cc1`, for which the IC50 is 0.19 µM.
For `CNC(=O)CCc1nc(-c2ccccc2)no1`, the IC50 is > 79 µM (inactive).
The result for `CCOc1ccc(-c2nc(CSCC(=O)NC3CC3)c(-c3ccccc3)o2)cc1` reads 54.6 µM (inactive); that for `Cc1oc(-c2ccc(OC(F)(F)F)cc2)nc1CSCC(=O)NC1CC1`, > 79 µM (inactive).
In the case of `CCNC(=O)CCc1nc(-c2ccccc2C)no1` it was > 79 µM (inactive).
With `CN(C)C(=O)CCc1nc(-c2ccc(C(C)(C)C)cc2)no1`, the IC50 was 71.3 µM (inactive).
As to `CCOc1ccccc1-c1nc(CSCC(=O)NC2CC2)c(C)o1`, the IC50 is > 79 µM (inactive).
In the case of `COC(=O)CCc1nc(-c2ccc(C(C)(C)C)cc2)no1` it was less than 0.16 µM; in that of `COc1ccc(-c2nc(CSCC(=O)NC3CC3)c(C)o2)cc1`, > 79 µM (inactive); in that of `CCNC(=O)CCc1nc(-c2ccc(OCC)cc2)no1`, > 79 µM (inactive).
For the molecule `Cc1ccc(-c2nc(CSCC(=O)NCc3ccco3)c(C)o2)cc1`, the IC50 was > 79 µM (inactive).
In the case of `CCc1ccc(-c2noc(CCC(=O)NC(C)CC)n2)cc1` (stereo not drawn) it was > 79 µM (inactive); in that of `Cc1oc(-c2ccccc2)nc1CSCC(=O)NCc1ccco1`, > 79 µM (inactive).
With `CCOc1ccc(-c2nc(CSCC(=O)NC)c(C)o2)cc1`, the IC50 was > 79 µM (inactive).
The result for `CCNC(=O)CCc1nc(-c2ccc(CC)cc2)no1` reads > 79 µM (inactive); that for `CCC(C)NC(=O)CCc1nc(-c2ccc(C(C)(C)C)cc2)no1` (stereo not drawn), > 79 µM (inactive); that for `CCCCc1ccc(-c2noc(CCC(=O)NC(C)(C)C)n2)cc1`, 1.62 µM.
In the case of `CCOc1ccc(-c2nc(CSCC(=O)NC(C)(C)C)c(C)o2)cc1`, the IC50 is 10.8 µM.
The result for `CCOc1ccc(-c2noc(CCC(=O)O)n2)cc1` reads 9.25 µM; that for `CC(C)(C)c1ccc(-c2noc(CCC(=O)NC3CC3)n2)cc1`, 58.7 µM (inactive); that for `COc1cccc(-c2cc(=O)c3cc(NC(=O)c4ccc(N(C)C)cc4)ccc3[nH]2)c1`, > 79 µM (inactive).
Turning to `CCOc1ccccc1-c1nc(CSCC(=O)O)c(C)o1`, the IC50 was > 79 µM (inactive).
`Cc1oc(-c2ccccc2)nc1CSCC(=O)NC1CC1`: the IC50 is > 79 µM (inactive).
As to `CCCCc1ccc(-c2noc(CCC(=O)NCC)n2)cc1`, the IC50 is > 79 µM (inactive).
The result for `CCOc1ccc(-c2nc(CSCC(=O)O)c(C)o2)cc1` reads less than 0.15 µM.
With `CCCCc1ccc(-c2noc(CCC(=O)NC)n2)cc1`, the IC50 was > 79 µM (inactive).
Take `CCCCOc1ccc(-c2nc(CSCC(=O)NC3CC3)c(C)o2)cc1`: the IC50 is > 79 µM (inactive).
For `CCOc1ccc(-c2nc(CSCC(=O)N3CCOCC3)c(C)o2)cc1`, the IC50 is > 79 µM (inactive).
In the case of `Cc1oc(-c2ccc(C(F)(F)F)cc2)nc1CSCC(=O)NC1CC1` it was > 79 µM (inactive).
The result for `CCC(C)NC(=O)CCc1nc(-c2ccccc2)no1` (stereo not drawn) reads > 79 µM (inactive); that for `Cc1oc(-c2ccc(C(F)(F)F)cc2)nc1CSCC(=O)O`, 0.52 µM.
In the case of `CCOc1ccc(-c2nc(CSCC(=O)NC3CC3)c(C)o2)cc1` it was > 79 µM (inactive); in that of `CCCCc1ccc(-c2noc(CCC(=O)NC3CC3)n2)cc1`, 1.25 µM.
`CCCOc1ccc(-c2nc(CSCC(=O)NC3CC3)c(C)o2)cc1`: the IC50 is > 79 µM (inactive).
In the case of `CCOc1ccc(-c2nc(CSCC(=O)N(C)C)c(C)o2)cc1` it was > 79 µM (inactive).
In the case of `CCOc1ccc(-c2nc(CSCC(=O)NCc3ccco3)c(C)o2)cc1` it was 25.4 µM (inactive).
For the molecule `CCC(C)NC(=O)CCc1nc(-c2ccc(C(C)C)cc2)no1` (stereo not drawn), the IC50 was > 79 µM (inactive).
In the case of `CCNC(=O)CCc1nc(-c2ccccc2)no1` it was > 79 µM (inactive); in that of `CCNC(=O)CCc1nc(-c2ccccc2Cl)no1`, > 79 µM (inactive); in that of `CCNC(=O)CCc1nc(-c2cccc(F)c2)no1`, > 79 µM (inactive).
Consider `COc1ccc(-c2nc(CSCC(=O)NCc3ccco3)c(C)o2)cc1`, for which the IC50 was > 79 µM (inactive).
The result for `CCNC(=O)CCc1nc(-c2cccc(OC)c2)no1` reads > 79 µM (inactive); that for `CCNC(=O)CCc1nc(-c2ccc(C(C)C)cc2)no1`, > 79 µM (inactive); that for `Cc1oc(-c2ccc(OC(F)(F)F)cc2)nc1CSCC(=O)O`, 0.22 µM.
The result for `O=C(CCc1nc(-c2ccccc2)no1)NC1CC1` reads > 79 µM (inactive); that for `CCc1ccc(-c2nc(CSCC(=O)NCc3ccco3)c(C)o2)cc1`, > 79 µM (inactive); that for `CCCCOc1ccc(-c2nc(CSCC(=O)NCc3ccco3)c(C)o2)cc1`, > 79 µM (inactive).
In the case of `CCCCc1ccc(-c2noc(CCC(=O)NC(C)CC)n2)cc1` (stereo not drawn) it was 0.41 µM; in that of `CC(C)c1ccc(-c2noc(CCC(=O)NC3CC3)n2)cc1`, > 79 µM (inactive).
For `CC(C)(C)c1ccc(-c2noc(CCC(=O)O)n2)cc1`, the IC50 is 0.2 µM.
In the case of `CCNC(=O)CCc1nc(-c2ccc(C(C)(C)C)cc2)no1` it was > 79 µM (inactive).
The result for `CCc1ccc(-c2noc(CCC(=O)NC3CC3)n2)cc1` reads > 79 µM (inactive).
The result for `CC(C)c1ccc(-c2noc(CCC(=O)NC(C)(C)C)n2)cc1` reads 15.2 µM.
In the case of `CNC(=O)CCc1nc(-c2ccc(C(C)(C)C)cc2)no1`, the IC50 was > 79 µM (inactive).
The result for `COc1ccc(C(=O)Nc2ccc3[nH]c(-c4cccc(OC)c4)cc(=O)c3c2)cc1` reads > 79 µM (inactive).
With `CCc1ccc(-c2nc(CSCC(=O)NC3CC3)c(C)o2)cc1`, the IC50 was > 79 µM (inactive).
In the case of `CCOc1cccc(-c2nc(CSCC(=O)NC3CC3)c(C)o2)c1` it was > 79 µM (inactive); in that of `CC(C)Nc1ccc(C(CC(=O)O)NC(=O)c2ccccc2)cc1[N+](=O)[O-]` (stereo not drawn), > 79 µM (inactive).
With `O=C(O)CCc1nc(-c2ccccc2)no1`, the IC50 is > 79 µM (inactive).
The result for `CCNC(=O)CCc1nc(-c2cccc(C)c2)no1` reads > 79 µM (inactive).
